Data reported in ChEMBL document CHEMBL2417507, “Synthesis and bioevaluation of some new isoniazid derivatives” (Bioorg Med Chem, 2013).
≈ marks a conversion by molar mass, not a printed value. Calls of active or inactive are those of the source. No cut-off for these calls is given here.

Assays:
Staphylococcus aureus = assay: Antibacterial activity against Staphylococcus aureus assessed as growth inhibition at 1 mg/mL after 24 hrs by agar-disk diffusion technique; assay type: functional, organism-based
Outline: (§1)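 Agar-disk diffusion, adapted: plates seeded with 0.5 McFarland suspension prepared from 24 h cultures; 5 µL of a 1 mg/mL compound solution spotted onto the seeded solid medium; incubated 24 h at 37 °C. Stocks made in DMSO.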

Acinetobacter baumannii [1] = assay: Antibacterial activity against Acinetobacter baumannii 247 assessed as growth inhibition at 1 mg/mL after 24 hrs by agar-disk diffusion technique; assay type: functional, organism-based; outline: as §1
HCT-8 [2] = assay: Induction of apoptosis in human HCT8 cells assessed as late apoptotic cells at 25 ug/mL after 24 hrs by Annexin V-FITC and propidium iodide staining-based flow cytometric analysis (reference value: 2.97%); assay type: cell-based; settings: hct-8, 24 h
Acinetobacter baumannii [3] = assay: Antibacterial activity against Acinetobacter baumannii 122 assessed as growth inhibition at 1 mg/mL after 24 hrs by agar-disk diffusion technique; assay type: functional, organism-based; outline: as §1
Klebsiella pneumoniae = assay: Antibacterial activity against Klebsiella pneumoniae 1756 assessed as growth inhibition at 1 mg/mL after 24 hrs by agar-disk diffusion technique; assay type: functional, organism-based; outline: as §1
HCT-8 [4] = assay: Cell cycle arrest in human HCT8 cells assessed as accumulation at S phase at 12.5 ug/mL after 24 hrs by propidium iodide staining-based flow cytometric analysis (reference value: 39.43%); assay type: ADME; settings: hct-8, 24 h
HCT-8 [5] = assay: Induction of apoptosis in human HCT8 cells assessed as early apoptotic cells at 25 ug/mL after 24 hrs by Annexin V-FITC and propidium iodide staining-based flow cytometric analysis (reference value: 1.57%); assay type: cell-based; settings: hct-8, 24 h
Acinetobacter baumannii [6] = assay: Antibacterial activity against Acinetobacter baumannii 192 assessed as growth inhibition at 1 mg/mL after 24 hrs by agar-disk diffusion technique; assay type: functional, organism-based; outline: as §1
HCT-8 [7] = assay: Cell cycle arrest in human HCT8 cells assessed as accumulation at G2/M phase at 12.5 ug/mL after 24 hrs by propidium iodide staining-based flow cytometric analysis (reference value: 13.83%); assay type: ADME; settings: hct-8, 24 h
Morganella morganii = assay: Antibacterial activity against Morganella morganii 2810 assessed as growth inhibition at 1 mg/mL after 24 hrs by agar-disk diffusion technique; assay type: functional, organism-based; outline: as §1
HCT-8 [8] = assay: Cytotoxicity against human HCT8 cells at 25 ug/mL after 24 hrs by trypan blue exclusion assay; assay type: cell-based; settings: hct-8, 24 h
Outline: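 HCT8 cells (3 × 10^5 per 3.5-cm well) treated 24 h, then trypsinised, spun and resuspended in PBS. Suspension mixed 1:1 with 0.4% trypan blue for 1 min and viable/non-viable cells counted on a haemocytometer. Each experiment repeated three times.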

Proteus mirabilis = assay: Antibacterial activity against Proteus mirabilis 1751 assessed as growth inhibition at 1 mg/mL after 24 hrs by agar-disk diffusion technique; assay type: functional, organism-based; outline: as §1
Enterococcus faecalis = assay: Antibacterial activity against Enterococcus faecalis 2920 assessed as growth inhibition at 1 mg/mL after 24 hrs by agar-disk diffusion technique; assay type: functional, organism-based; outline: as §1
Enterobacter cloacae = assay: Antibacterial activity against Enterobacter cloacae 1845 assessed as growth inhibition at 1 mg/mL after 24 hrs by agar-disk diffusion technique; assay type: functional, organism-based; outline: as §1
Escherichia coli = assay: Antibacterial activity against Escherichia coli 1777 assessed as growth inhibition at 1 mg/mL after 24 hrs by agar-disk diffusion technique; assay type: functional, organism-based; outline: as §1
[9] = Induction of apoptosis in human HCT8 cells assessed as viable cells at 25 ug/mL after 24 hrs by Annexin V-FITC and propidium iodide staining-based flow cytometric analysis (reference value: 87.7%); assay type: cell-based, HCT-8; settings: read-out: Activity
Citrobacter koseri = assay: Antibacterial activity against Citrobacter koseri 1742 assessed as growth inhibition at 1 mg/mL after 24 hrs by agar-disk diffusion technique; assay type: functional, organism-based; outline: as §1
HCT-8 [10] = assay: Induction of apoptosis in human HCT8 cells assessed as necrotic cells at 25 ug/mL after 24 hrs by Annexin V-FITC and propidium iodide staining-based flow cytometric analysis (reference value: 7.73%); assay type: cell-based; settings: hct-8, 24 h
HCT-8 [11] = assay: Cell cycle arrest in human HCT8 cells assessed as accumulation at G0/G1 phase at 12.5 ug/mL after 24 hrs by propidium iodide staining-based flow cytometric analysis (reference value: 46.43%); assay type: ADME; settings: hct-8, 24 h
Acinetobacter baumannii [12] = assay: Antibacterial activity against Acinetobacter baumannii 125 assessed as growth inhibition at 1 mg/mL after 24 hrs by agar-disk diffusion technique; assay type: functional, organism-based; outline: as §1
[13] = system: Radical scavenging activity; assay: Antioxidant activity assessed as DPPH radical scavenging activity at 0.1 mg/mL after 30 mins under dark conditions by spectrophotometric analysis relative to control; assay type: functional
Outline: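 Compounds dissolved in methanol at 0.1 mg/mL; 0.2 mL mixed with 1.8 mL of 2 × 10^-4 M DPPH in methanol and kept in the dark 30 min. Absorbance read at 517 nm. The blank was DPPH plus methanol. TAC (%) = (Abs initial − Abs 30 min)/Abs initial × 100.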

Pseudomonas aeruginosa [14] = assay: Antibacterial activity against Pseudomonas aeruginosa 165 assessed as growth inhibition at 1 mg/mL after 24 hrs by agar-disk diffusion technique; assay type: functional, organism-based; outline: as §1
Pseudomonas putida = assay: Antibacterial activity against Pseudomonas putida 160 assessed as growth inhibition at 1 mg/mL after 24 hrs by agar-disk diffusion technique; assay type: functional, organism-based; outline: as §1
Pseudomonas aeruginosa [15] = assay: Antibacterial activity against Pseudomonas aeruginosa ATCC 27853 assessed as growth inhibition at 1 mg/mL after 24 hrs by agar-disk diffusion technique; assay type: functional, organism-based; outline: as §1
Staphylococcus hominis = assay: Antibacterial activity against Staphylococcus hominis 1813 assessed as growth inhibition at 1 mg/mL after 24 hrs by agar-disk diffusion technique; assay type: functional, organism-based; outline: as §1
Acinetobacter baumannii [16] = assay: Antibacterial activity against Acinetobacter baumannii 135 assessed as growth inhibition at 1 mg/mL after 24 hrs by agar-disk diffusion technique; assay type: functional, organism-based; outline: as §1
[17] = system: Mycobacterium tuberculosis; assay: Antimycobacterial activity against Mycobacterium tuberculosis after 8 days by micro plate Alamar Blue assay; assay type: functional; settings: 192 h
Outline: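 Clinical M. tuberculosis strain grown in Middlebrook 7H9 broth. Compounds were dissolved in DMSO and serially diluted twofold on the plate, final 25 to 0.012 µg/mL. Plates were sealed and held 8 days at 37 °C. Alamar Blue with 10% Tween 80 (1:1) was then added for another 24 h at 37 °C. MIC was the lowest concentration preventing the blue-to-pink change.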

Pseudomonas aeruginosa [18] = assay: Antibacterial activity against Pseudomonas aeruginosa 1144 assessed as growth inhibition at 1 mg/mL after 24 hrs by agar-disk diffusion technique; assay type: functional, organism-based; outline: as §1
Acinetobacter baumannii [19] = assay: Antibacterial activity against Acinetobacter baumannii 136 assessed as growth inhibition at 1 mg/mL after 24 hrs by agar-disk diffusion technique; assay type: functional, organism-based; outline: as §1

Structure (SMILES): NC(S)(/C=C/c1ccc(Cl)cc1)NNC(=O)c1ccncc1 (centres undefined)
- growth inhibition (GI) (Staphylococcus aureus): Active
- growth inhibition (GI) (Acinetobacter baumannii [1]): Active
- Activity (HCT-8 [2]): 19.3%
- growth inhibition (GI) (Acinetobacter baumannii [3]): Active
- growth inhibition (GI) (Klebsiella pneumoniae): Active
- Activity (HCT-8 [4]): 29.41%
- Activity (HCT-8 [5]): 1.63%
- growth inhibition (GI) (Acinetobacter baumannii [6]): Active
- Activity (HCT-8 [7]): 15.59%
- growth inhibition (GI) (Morganella morganii): Active
- Activity (HCT-8 [8]): Toxic
- growth inhibition (GI) (Proteus mirabilis): Active
- growth inhibition (GI) (Enterococcus faecalis): Active
- growth inhibition (GI) (Enterobacter cloacae): Active
- growth inhibition (GI) (Escherichia coli): Active
- viability at 24 h, 25 ug/mL [9]: 55.4%
- growth inhibition (GI) (Citrobacter koseri): Active
- Activity (HCT-8 [10]): 23.7%
- Activity (HCT-8 [11]): 52.35%
- growth inhibition (GI) (Acinetobacter baumannii [12]): Active
- TAC [13]: 25.7%
- growth inhibition (GI) (Pseudomonas aeruginosa [14]): Active
- growth inhibition (GI) (Pseudomonas putida): Active
- growth inhibition (GI) (Pseudomonas aeruginosa [15]): Active
- growth inhibition (GI) (Staphylococcus hominis): Active
- growth inhibition (GI) (Acinetobacter baumannii [16]): Active
- MIC [17]: 6.25 µg/mL (≈ 18.7 µM)
- growth inhibition (GI) (Pseudomonas aeruginosa [18]): Active
- growth inhibition (GI) (Acinetobacter baumannii [19]): Active
